The source of these data is ChEMBL document CHEMBL3244344, “Nucleoside conjugates as potential antitumor agents. 2. Synthesis and biological activity of 1-(beta-D-arabinofuranosyl)cytosine conjugates of prednisolone and prednisone” (J Med Chem, 1979).

Bounds are passed on as bounds.

In data set [1] the test system is L1210. Nature of the data set: Antitumor activity against mouse L1210 cells allografted in C3D2F1/J mouse assessed as median survival time at 27 mg/kg, ip qd administered for 5 days (reference value: 10 days). The settings on record: route intraperitoneal. In kind it is functional.
Data set [2] has as its system L1210. The experiment in a line: Antitumor activity against mouse L1210 cells allografted in C3D2F1/J mouse assessed as increase in life span at 27 mg/kg, ip qd administered for 5 days relative to control. In kind it is functional. The settings on record: 120 h, route intraperitoneal.
Data set [3] relates to Mus musculus. Nature of the data set: Toxicity in C3D2F1/J mouse allografted with mouse L1210 cells assessed as body weight change at 27 mg/kg, ip qd administered for 5 days measured on day 8 (reference value: 1.81 +/- 0.79 g). The data set is classed as organism-based. More on the design: dose 27 mg/kg, route intraperitoneal. The settings on record: in vivo, 120 h.
In data set [4] the test system is L1210. The experiment in a line: Cytotoxicity against mouse L1210 cells assessed as growth inhibition measured at 72 hrs by trypan blue exclusion assay. The data set is classed as functional. The following applies: L1210, 72 h, read-out: ED50 (the source's name). The method, boiled down: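 L1210 mouse lymphoid leukemia cells seeded at 2–3 × 10⁵ cells/mL in RPMI 1640 + 10% fetal calf serum with compound (from Me2SO stock, final Me2SO 0.5%, compound 100 μM or lower). Viable cells counted by 0.05% Trypan blue exclusion in a hemocytometer at 24, 48, 72 h. Treated/untreated density ratio. ED50 at 72 h interpolated from response curves of three separate experiments.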

Data set [5] deals with Mus musculus. Nature of the data set: Toxicity in C3D2F1/J mouse allografted with mouse L1210 cells assessed as body weight change at 50 mg/kg, ip qd administered for 5 days measured on day 8 (reference value: 1.81 +/- 0.79 g). The data set is classed as organism-based. More on the design: dose 50 mg/kg, route intraperitoneal. The settings on record: in vivo, 120 h.
The subject of data set [6] is L1210. Nature of the data set: Antitumor activity against mouse L1210 cells allografted in C3D2F1/J mouse assessed as median survival time at 100 mg/kg, ip qd administered for 5 days (reference value: 9 days). The settings on record: route intraperitoneal. The data set is classed as functional.
A short description of data set [7]: Drug degradation assessed as steroid formation at 5 umol at pH 9 after 24 hrs by UV analysis in presence of Crotalus adamanteus 5'-nucleotidase. The data set is classed as physicochemical. The settings on record: buffer, pH 9, 24 h. In a few lines: (§1)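 Crude Crotalus adamanteus venom: 5 μmol conjugate in Tris-HCl buffer (pH 8.8) with 2.5 mg venom, 0.5 mL total, incubated 37 °C for 24 h. Products were resolved by paper chromatography alongside authentic markers.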

Data set [8] can be described thus: Drug degradation assessed as ara-C formation at 5 umol at pH 9 after 24 hrs by UV analysis in presence of Crotalus adamanteus 5'-nucleotidase. The data set is classed as physicochemical. The following applies: buffer, pH 9, 24 h. The method, boiled down: as §1
The subject of data set [9] is Mus musculus. Nature of the data set: Toxicity in C3D2F1/J mouse allografted with mouse L1210 cells assessed as body weight change at 100 mg/kg, ip qd administered for 5 days measured on day 8 (reference value: 1.81 +/- 0.79 g). The settings on record: in vivo, 120 h. Also noted: dose 100 mg/kg, route intraperitoneal. In kind it is organism-based.
In data set [10] the test system is L1210. Nature of the data set: Antitumor activity against mouse L1210 cells allografted in C3D2F1/J mouse assessed as increase in life span at 75 mg/kg, ip qd administered for 5 days relative to control. The following applies: 120 h, route intraperitoneal. In kind it is functional.
Data set [11] deals with Mus musculus. Nature of the data set: Toxicity in C3D2F1/J mouse allografted with mouse L1210 cells assessed as body weight change at 75 mg/kg, ip qd administered for 5 days measured on day 8 (reference value: 1.81 +/- 0.79 g). The following applies: in vivo, 120 h. In kind it is organism-based. More on the design: dose 75 mg/kg, route intraperitoneal.
Data set [12] is described as follows: Hydrolytic stability of the compound assessed as remaining compound level at 5 umol at pH 4.8 at 25 degC after 24 hrs by UV analysis in presence of wheat germ acid phosphatase. In kind it is physicochemical. The settings on record: read-out: Stability. The method, boiled down:
(§2)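 5 μmol conjugate in NaOAc buffer (pH 4.8) with 3 mg crude wheat germ acid phosphatase, 0.5 mL total, held at 25 °C for 24 h. Products were separated by paper chromatography against authentic markers.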

Data set [13] is described as follows: Drug degradation assessed as compound hydrolysis at 5 umol at pH 4.8 at 25 degC after 24 hrs by UV analysis in presence of wheat germ acid phosphatase. The data set is classed as physicochemical. The settings on record: read-out: Drug degradation. In a few lines:
as §2

Data set [14] is described as follows: Metabolic stability in baboon plasma assessed as remaining compound level at 5 umol at 37 degC after 24 hrs by UV analysis. The following applies: papio anubis, read-out: Stability. In kind it is ADME, cell-free. In a few lines:
(§3)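 5 μmol conjugate in 0.5 mL fresh baboon plasma, incubated at 37 °C for 24 h. Intact conjugate and products were separated by paper chromatography with authentic markers.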

The test system of data set [15] is L1210. The experiment in a line: Antitumor activity against mouse L1210 cells allografted in C3D2F1/J mouse assessed as median survival time at 50 mg/kg, ip qd administered for 5 days (reference value: 9 days). In kind it is functional. The following applies: route intraperitoneal.
The test system of data set [16] is L1210. The experiment in a line: Antitumor activity against mouse L1210 cells allografted in C3D2F1/J mouse assessed as increase in life span at 100 mg/kg, ip qd administered for 5 days relative to control. The data set is classed as functional. The following applies: 120 h, route intraperitoneal.
Data set [17] relates to L1210. Nature of the data set: Antitumor activity against mouse L1210 cells allografted in C3D2F1/J mouse assessed as median survival time at 25 mg/kg, ip qd administered for 5 days (reference value: 9 days). In kind it is functional. The following applies: route intraperitoneal.
For data set [18], the system named is L1210. The experiment in a line: Antitumor activity against mouse L1210 cells allografted in C3D2F1/J mouse assessed as median survival time at 75 mg/kg, ip qd administered for 5 days (reference value: 9 days). In kind it is functional. The settings on record: route intraperitoneal.
In data set [19] the test system is L1210. The experiment in a line: Antitumor activity against mouse L1210 cells allografted in C3D2F1/J mouse assessed as increase in life span at 50 mg/kg, ip qd administered for 5 days relative to control. The data set is classed as functional. The following applies: 120 h, route intraperitoneal.
Data set [20] is described as follows: Hydrolytic stability of the compound at 5 umol at pH 8 at 25 degC after 24 hrs by UV analysis in presence of bacterial alkaline phosphatase. In kind it is physicochemical. The following applies: isolated protein, pH 8, 24 h. The method, boiled down:
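5 μmol conjugate in Tris-HCl (pH 8.0) with bacterial alkaline phosphatase suspension, 0.5 mL total, incubated at 25 °C for 24 h. Paper chromatography against authentic markers.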

Data set [21] is described as follows: Drug degradation in baboon plasma at 5 umol at 37 degC after 24 hrs by UV analysis. In kind it is ADME, cell-free. The settings on record: papio anubis, read-out: Drug degradation. The method, boiled down: as §3
For data set [22], the system named is L1210. Nature of the data set: Antitumor activity against mouse L1210 cells allografted in C3D2F1/J mouse assessed as increase in life span at 25 mg/kg, ip qd administered for 5 days relative to control. In kind it is functional. The following applies: 120 h, route intraperitoneal.
In data set [23] the test system is Mus musculus. The experiment in a line: Toxicity in C3D2F1/J mouse allografted with mouse L1210 cells assessed as body weight change at 25 mg/kg, ip qd administered for 5 days measured on day 8 (reference value: 1.81 +/- 0.79 g). The following applies: in vivo, 120 h. Also noted: dose 25 mg/kg, route intraperitoneal. The data set is classed as organism-based.

For `C[C@]12C=CC(=O)C=C1CC[C@@H]1[C@@H]2[C@@H](O)C[C@@]2(C)[C@H]1CC[C@]2(O)C(=O)CO` [PREDNISOLONE], the MST in the data set with L1210 [1] is 9.5 days. The ILS at 27 mg/kg in the data set on L1210 [2] is -5%. Also, in the data set with Mus musculus [3], the Activity is recorded as -0.85 g. Also, the EC50 in the data set with L1210 [4] is 100 µM.

With `C[C@]12C=CC(=O)C=C1CC[C@@H]1[C@@H]2C(=O)C[C@@]2(C)[C@H]1CC[C@]2(O)C(=O)CO[P+]([O-])(O)OC[C@H]1O[C@@H](n2ccc(N)nc2=O)[C@@H](O)[C@@H]1O` (stereo partly drawn), the Activity with Mus musculus [5] is -0.3 g; in the data set with Mus musculus [9], -1.5 g; with Mus musculus [11], -0.75 g; in the data set on Mus musculus [23], -0.14 g. In addition, the MST came to 10 days in the data set with L1210 [6], 18 days in the data set on L1210 [15], 14.5 days in the data set with L1210 [17] and 14 days in the data set with L1210 [18]. The Drug degradation in data set [7] and in data set [8] was 50% in each case. For the same compound, the ILS at 75 mg/kg in the data set with L1210 [10] was found to be 55.6%. The remaining at 24 h, 5 umol in data set [12] worked out at 7%; in [14], 74%. Further, the results for the metabolised at 24 h, 5 umol in data set [13] and in data set [21] were 88% and 15%, respectively. For the same compound, in the data set on L1210 [16], the ILS at 100 mg/kg is 11.1%. Further, in the data set with L1210 [4], the EC50 is 0.5 µM. In the data set with L1210 [19], the ILS at 50 mg/kg was 100%. In addition, the Stability entry in [20] is “Stable”. The ILS at 25 mg/kg in the data set with L1210 [22] turned out to be 61.1%.

On to `C[C@]12C=CC(=O)C=C1CC[C@@H]1[C@@H]2C(=O)C[C@@]2(C)[C@H]1CC[C@]2(O)C(=O)CO` [PREDNISONE], for which the MST in the data set on L1210 [1] came out at 9.5 days. For the same compound, the ILS at 27 mg/kg in the data set with L1210 [2] is -5%. Further, the Activity in the data set on Mus musculus [3] is -1.01 g. The EC50 in the data set on L1210 [4] is greater than 100 µM.
